SMILES strings stand for the structures. Bounds are passed on as bounds.

The values below come from ChEMBL document CHEMBL4196114 (ACS Med Chem Lett, 2018).

Data set [1] in a line: Selectivity index, ratio of IC50 for PMA-differentiated human THP1 cells to IC50 for Leishmania tropica MHOM/IT/2012/ISS3130 promastigotes. It is filed as toxicity. The settings on record: read-out: Ratio IC50.
Data set [2] is described as follows: Selectivity index, ratio of IC50 for PMA-differentiated human THP1 cells to IC50 for amastigote stage of Leishmania infantum infected in PMA-differentiated human THP1 cells. It is filed as toxicity. To be noted: read-out: Ratio IC50.
Data set [3] concerns Leishmania infantum. The data set can be described thus: Antileishmanial activity against amastigote stage of Leishmania infantum infected in PMA-differentiated human THP1 cells assessed as inhibition of parasite growth after 72 hrs by Giemsa staining based light microscopy. The settings on record: THP-1, 72 h. In kind it is functional, organism-based. The procedure, abridged:
(§1)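 THP-1 cells at 5×10⁵ cells/mL differentiated with 0.1 μM PMA for 48 h, then infected with metacyclic L. infantum promastigotes (1:10 macrophage:parasite) for 24 h. Washed monolayers exposed to compound for 72 h, methanol-fixed and Giemsa-stained. Percent infected macrophages versus untreated scored by light microscopy, and IC50 derived. Single-concentration values are means of two or three experiments, IC50 of two.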

The nature of data set [4]: Selectivity index, ratio of IC50 for PMA-differentiated human THP1 cells to IC50 for Leishmania infantum MHOM/TN/80/IPT1 promastigotes. It is filed as toxicity. The settings on record: read-out: Ratio IC50.
The subject of data set [5] is Leishmania infantum. The experiment in a line: Antileishmanial activity against amastigote stage of Leishmania infantum infected in PMA-differentiated human THP1 cells assessed as inhibition of parasite growth at 0.5 uM after 72 hrs by Giemsa staining based light microscopy relative to control. It is filed as functional. The settings on record: THP-1, 72 h. A digest of the protocol:
as §1

Data set [6] relates to Leishmania infantum. The experiment in a line: Antileishmanial activity against Leishmania infantum MHOM/TN/80/IPT1 promastigotes after 72 hrs by MTT assay. In kind it is functional, organism-based. To be noted: MHOM/TN/80/IPT1, 72 h. A digest of the protocol: (§2)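 Promastigotes grown in Schneider's medium with 10% FCS at 22 °C. Assay in RPMI with 10% FCS, 20 mM Hepes and 2 mM glutamine, 5×10⁶ parasites/mL, seven serial dilutions from DMSO stocks, 72 h at 22 °C. MTT added for 3 h, pellet lysed in SDS/DMF, A550 read against 650 nm reference. IC50 given as mean of separate duplicate experiments; amphotericin B as reference.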
(In general: Tetrazolium assays rely on reduction of a dye to a coloured formazan, in cell work by metabolically active cells.)

The subject of another data set is THP-1. The data set can be described thus: Cytotoxicity against PMA-differentiated human THP1 cells after 72 hrs by MTT assay. It is filed as cell-based. The settings on record: THP-1, 72 h. The procedure, abridged: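 THP-1 cells at 5×10⁵ cells/mL, differentiated with 0.1 μM PMA for 48 h, then exposed to serial dilutions for 72 h. Viability read by MTT; IC50 for growth inhibition. Duplicate experiments, mean reported.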

In a further data set the test system is Leishmania tropica. The experiment in a line: Antileishmanial activity against Leishmania tropica MHOM/IT/2012/ISS3130 promastigotes after 72 hrs by MTT assay. To be noted: MHOM/IT/2012/ISS3130, 72 h. In kind it is functional, organism-based. The procedure, abridged: as §2

What is called IC50 is the midpoint of a concentration-inhibition curve. One may read the inhibition as the drop in the measured response relative to a control, in per cent. Regarding `CC(CCCNCc1ccc(-c2csc3ccc(C#N)cc23)cc1)Nc1ccnc2ccccc12` (stereo unspecified), the values for the selectivity ratio in data set [1], in data set [2] and in data set [4] were 2.3, 3.51 and 1.8, respectively. Besides, the IC50 in the data set with Leishmania infantum [3] was 790 nM; in the data set with Leishmania infantum [6], 1550 nM; in the data set on THP-1, 2790 nM; in the data set on Leishmania tropica, 1220 nM. Besides, in the data set on Leishmania infantum [5], the inhibition at 0.5 µM amounted to 42.2%.

`Fc1ccc2scc(-c3ccc(CNCCCNc4ccnc5ccccc45)cc3)c2c1`: the selectivity ratio in data set [1] was determined as 2.8; in data set [4], 2.2. Further, the figures for the IC50 in the data set with Leishmania infantum [6], in the data set with THP-1 and in the data set with Leishmania tropica were 1030 nM, 2310 nM and 810 nM, respectively.

On to `Fc1ccc2scc(C#CCNCCCCNc3ccnc4ccccc34)c2c1`, for which the selectivity ratio in data set [1] turned out to be 5.2; in data set [4], 7. For the same molecule, the half-inhibitory concentration (IC50) worked out at 1020 nM with Leishmania infantum [6], 7110 nM with THP-1 and 1370 nM with Leishmania tropica.

As to `N#Cc1ccc(-c2ccc(-c3ccc(CNCCCCCCCCNc4ccnc5c4CCCC5)cc3)s2)cc1`, the selectivity ratio in data set [1] is 3.1; in data set [2], < 2.31; in data set [4], 3.2. Further, the IC50 is > 1000 nM in the data set on Leishmania infantum [3], 720 nM in the data set with Leishmania infantum [6], 2310 nM in the data set on THP-1 and 750 nM in the data set on Leishmania tropica. In addition, the inhibition at 0.5 µM in the data set on Leishmania infantum [5] worked out at 29.6%.

`CCN(CC)CCCC(C)Nc1c([N+](=O)[O-])cnc2cc(Cl)ccc12` (stereo unspecified): the selectivity ratio in data set [1] was > 37; in data set [4] it was > 16.9. Moreover, the results for the IC50 with Leishmania infantum [6], with THP-1 and in the data set with Leishmania tropica were 6490 nM, > 110000 nM and 2960 nM, respectively.

For the molecule `CN(CCCCCCCCNc1ccnc2ccccc12)Cc1ccc(-c2ccc(-c3ccc(C#N)cc3)s2)cc1`, the selectivity ratio turned out to be 3.6 in data set [1] and 4.8 in data set [4]. Moreover, the IC50 with Leishmania infantum [6] came to 800 nM; in the data set with THP-1, 3850 nM; with Leishmania tropica, 1060 nM.

Turning to `CC(CCN(C)CCC12CC3CC(CC(C3)C1)C2)Nc1ccnc2cc(Cl)ccc12` (stereo unspecified), the selectivity ratio in data set [1] is 1.8; in data set [2] it was 1.72; in data set [4], 1.3. The IC50 in the data set with Leishmania infantum [3] worked out at 1910 nM; in the data set with Leishmania infantum [6] it was 2460 nM; in the data set with THP-1 it was 3290 nM; with Leishmania tropica it was 1840 nM. Moreover, the inhibition at 0.5 µM in the data set with Leishmania infantum [5] was found to be 29.6%.

`Clc1ccc2c(NCCCCCNCCC34CC5CC(CC(C5)C3)C4)ccnc2c1`: the values for the selectivity ratio in data set [1] and in data set [4] were 2.7 and 2.5, respectively. In addition, the IC50 with Leishmania infantum [6] amounted to 730 nM; in the data set on THP-1 it was 1810 nM; with Leishmania tropica, 660 nM.

As for `Clc1ccc2c(NCCCNCc3csc4ccccc34)ccnc2c1`, the selectivity ratio in data set [1] was determined as 2.3; in data set [2], 1.6; in data set [4], 2.6. Also, the IC50 in the data set on Leishmania infantum [3] was 1850 nM; in the data set on Leishmania infantum [6], 1140 nM; with THP-1, 2960 nM; with Leishmania tropica it was 1310 nM. Besides, the inhibition at 0.5 µM in the data set with Leishmania infantum [5] amounted to 26.4%.

With `N#Cc1ccc(-c2ccc(-c3ccc(CNCCCCCCCCNc4ccnc5ccccc45)cc3)s2)cc1`, the selectivity ratio in data set [1] is 4.6; in data set [4], 4. The results for the IC50 in the data set with Leishmania infantum [6], with THP-1 and in the data set on Leishmania tropica were 350 nM, 1380 nM and 300 nM, respectively.

On to `c1ccc2c(NCCCCNCc3csc4ccccc34)ccnc2c1`, for which the selectivity ratio in data set [1] came out at 5.5; in data set [4], 5.8. In addition, the values for the IC50 in the data set with Leishmania infantum [6], with THP-1 and with Leishmania tropica were 640 nM, 3760 nM and 680 nM, respectively.

With `N#Cc1ccc(-c2ccc(-c3ccc(CNCCCCNc4ccnc5ccccc45)cc3)s2)cc1`, the selectivity ratio in data set [1] was 1.8; in data set [4], 2.3. Besides, the IC50 in the data set on Leishmania infantum [6] was 1220 nM; in the data set on THP-1 it was 2800 nM; in the data set with Leishmania tropica, 1540 nM.

Take `CCN(CC)CCCNc1c(N)cnc2cc(Cl)ccc12`: the selectivity ratio in data set [1] was > 7; in data set [4], > 3.9. Besides, the IC50 was 16600 nM in the data set with Leishmania infantum [6], > 65200 nM in the data set on THP-1 and 9350 nM in the data set on Leishmania tropica.

For `O=[N+]([O-])c1cnc2cc(Cl)ccc2c1NCCCNCC12CC3CC(CC(C3)C1)C2`, the selectivity ratio in data set [1] came out at 5.6; in data set [4], 6.6. In addition, the IC50 with Leishmania infantum [6] turned out to be 1910 nM; with THP-1, 12600 nM; with Leishmania tropica it was 2240 nM.

Consider `N#Cc1ccc2c(CNCCCCNc3ccnc4cc(Cl)ccc34)csc2c1`, for which the selectivity ratio in data set [1] was 3.4; in data set [2], 3.29; in data set [4], 3.4. Moreover, the IC50 with Leishmania infantum [3] is 1290 nM; in the data set on Leishmania infantum [6] it was 1230 nM; in the data set on THP-1, 4250 nM; in the data set on Leishmania tropica it was 1240 nM. Further, the inhibition at 0.5 µM in the data set on Leishmania infantum [5] was found to be 38.9%.

In the case of `CCN(CC)CCCC(C)Nc1ccnc2c1CCCC2` (stereo unspecified), the selectivity ratio in data set [1] and in data set [4] was > 1 in each case. In addition, the IC50 with Leishmania infantum [6], with THP-1 and in the data set with Leishmania tropica was > 69100 nM throughout.

On to `CN(CCCCCCCCNc1ccnc2c1CCCC2)Cc1ccc(-c2ccc(-c3ccc(C#N)cc3)s2)cc1`, for which the selectivity ratio in data set [1] stood at 4.6; in data set [4], 4.4. In addition, the IC50 in the data set with Leishmania infantum [6] was 830 nM; in the data set on THP-1, 3680 nM; in the data set on Leishmania tropica it was 800 nM.

As for `N#Cc1ccc(-c2ccc(-c3ccc(CNCCCCNc4ccnc5cc(Cl)ccc45)cc3)s2)cc1`, the selectivity ratio in data set [1] came out at 2.6; in data set [4] it was 2.2. Further, the IC50 was 2300 nM in the data set on Leishmania infantum [6], 5010 nM in the data set on THP-1 and 1940 nM with Leishmania tropica.

As for `N#Cc1ccc(-c2ccc(-c3ccc(CNCCCCCNc4ccnc5cc(Cl)ccc45)cc3)s2)cc1`, the selectivity ratio was determined as 1.1 in data set [1] and 1.5 in data set [4]. Moreover, the half-maximal inhibitory concentration (IC50) was determined as 5420 nM with Leishmania infantum [6], 8100 nM in the data set with THP-1 and 7110 nM with Leishmania tropica.

As to `Fc1ccc2scc(-c3ccc(CNCCCCNc4ccnc5cc(Cl)ccc45)cc3)c2c1`, the results for the selectivity ratio in data set [1] and in data set [4] were 5 and 4.2, respectively. In addition, the figures for the IC50 in the data set on Leishmania infantum [6], with THP-1 and with Leishmania tropica were 1020 nM, 4280 nM and 850 nM, respectively.

For `Fc1ccc2scc(CNCCCCNc3ccnc4cc(Cl)ccc34)c2c1`, the results for the selectivity ratio in data set [1], in data set [2] and in data set [4] were 3.8, < 1.91 and 3.8, respectively. Further, the IC50 is > 1000 nM in the data set on Leishmania infantum [3], 510 nM with Leishmania infantum [6], 1910 nM in the data set with THP-1 and 500 nM in the data set on Leishmania tropica. Also, in the data set on Leishmania infantum [5], the inhibition at 0.5 µM stood at 26.4%.

As for `CC(CCCNCc1ccc(-c2csc3ccc(F)cc23)cc1)Nc1ccnc2cc(Cl)ccc12` (stereo unspecified), the selectivity ratio in data set [1] worked out at 2.7; in data set [2] it was 3.34; in data set [4], 2.5. The IC50 in the data set with Leishmania infantum [3] stood at 730 nM; with Leishmania infantum [6] it was 980 nM; with THP-1, 2440 nM; in the data set with Leishmania tropica it was 910 nM. Moreover, in the data set with Leishmania infantum [5], the inhibition at 0.5 µM amounted to 36.9%.

Turning to `CC(CCNCCC12CC3CC(CC(C3)C1)C2)Nc1ccnc2ccccc12` (stereo unspecified), the results for the selectivity ratio in data set [1] and in data set [4] were 2.1 and 2, respectively. Besides, the IC50 with Leishmania infantum [6] amounted to 2400 nM; in the data set with THP-1, 4900 nM; with Leishmania tropica, 2350 nM.

Consider `Nc1cnc2cc(Cl)ccc2c1NCCCNCC12CC3CC(CC(C3)C1)C2`, for which the selectivity ratio is 4.9 in data set [1] and 3.6 in data set [4]. The IC50 in the data set on Leishmania infantum [6] was 1770 nM; in the data set with THP-1, 6390 nM; in the data set with Leishmania tropica, 1300 nM.

Regarding `CCN(CC)CCCC(C)Nc1c(N)cnc2cc(Cl)ccc12` (stereo unspecified), the results for the selectivity ratio in data set [1] and in data set [4] were > 9 and > 3.6, respectively. Also, the IC50 in the data set with Leishmania infantum [6] is 16600 nM; with THP-1, > 59700 nM; in the data set on Leishmania tropica it was 6630 nM.

Turning to `CCN(CC)CCCNc1ccnc2c1CCCC2`, the selectivity ratio in data set [1] and in data set [4] was > 1 each time. Also, the IC50 in the data set with Leishmania infantum [6], in the data set on THP-1 and in the data set with Leishmania tropica was > 76500 nM each time.

Consider `CCN(CC)CCCNc1c([N+](=O)[O-])cnc2cc(Cl)ccc12`, for which the selectivity ratio was determined as 8.5 in data set [1] and 2.7 in data set [4]. Besides, the figures for the IC50 in the data set on Leishmania infantum [6], in the data set on THP-1 and with Leishmania tropica were 8670 nM, 23700 nM and 2770 nM, respectively.
